PMC3772774 (Molecular cancer therapeutics, 2013)
pIC50: −log10 of the molar value.

What was measured:
c-Myc activation = c-Myc activation sensor luciferase assay in SK-ST stable cells; assay type: cell-based, human; conditions: for fold by which IC50 for sensor signal inhibition is higher than that of NTZ: SK-ST cells, PD98059 2hrs, U0126 1hr, Atorvastatin 16hrs
phospho c-Myc [1] = assay: Western blot of endogenous phospho c-Myc in lymphoma cells; assay type: cell-based; conditions: read-out: IC50 of inhibition of phospho c-Myc level
Summary of the method: (§1)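 SKBR3 (McCoy's 5a), lymphoma (RPMI plus 3.96×10-4% 2-mercaptoethanol) and osteosarcoma 1325 (DMEM) cells, all with 10% FBS, at 37°C, 5% CO2, were exposed to test compound as in the sensor assay. Lysates (50μg protein) were immunoblotted for phospho-c-Myc (Thr58/Ser62) and c-Myc, with β-actin as loading control, then ECL and densitometry. IC50 came from a four-parameter nonlinear fit of fold-change against log concentration; ≥3 repeats.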

phospho c-Myc [2] = assay: Western blot of endogenous phospho c-Myc in osteosarcoma cells; assay type: cell-based; conditions: read-out: IC50 of inhibition of phospho c-Myc level
Summary of the method: as §1

c-Myc = c-Myc inhibition in different cancer cell lines; assay type: cell-based; conditions: read-out: IC50 for c-Myc inhibition, range over different cancer cell lines
Summary of the method: as §1

SK-FST xenografts = assay: SK-FST breast cancer xenograft model in nude mice; assay type: in vivo; conditions: 200mg/kg gavage twice a day, about 18 days after implantation
[3] = biological target: full-length firefly luciferase (SK-FST cells) (Photinus pyralis, UniProt P08659); assay: Full-length firefly luciferase control assay in SK-FST stable cells; assay type: cell-based; conditions: 16hrs treatment
Summary of the method: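 SKBR3 cells stably expressing full-length firefly luciferase on a single vector, selected with 3μg/ml puromycin, grown in McCoy's 5a with 10% FBS at 37°C, 5% CO2. Test compound was applied for 16hrs. D-Luciferin (45μg/ml in PBS, pH 7.0) was added to the medium and IVIS images were taken at 2-min intervals until peak. Photon output was normalized to total lysate protein; ≥3 repeats.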

SKBR3 cells = assay: MTS cell toxicity assay in SKBR3 cells; assay type: cell-based, human
SK-ST xenografts = assay: SK-ST breast cancer xenograft model in nude mice; assay type: in vivo

Chain of full-length firefly luciferase (SK-FST cells) (P08659 whole entry): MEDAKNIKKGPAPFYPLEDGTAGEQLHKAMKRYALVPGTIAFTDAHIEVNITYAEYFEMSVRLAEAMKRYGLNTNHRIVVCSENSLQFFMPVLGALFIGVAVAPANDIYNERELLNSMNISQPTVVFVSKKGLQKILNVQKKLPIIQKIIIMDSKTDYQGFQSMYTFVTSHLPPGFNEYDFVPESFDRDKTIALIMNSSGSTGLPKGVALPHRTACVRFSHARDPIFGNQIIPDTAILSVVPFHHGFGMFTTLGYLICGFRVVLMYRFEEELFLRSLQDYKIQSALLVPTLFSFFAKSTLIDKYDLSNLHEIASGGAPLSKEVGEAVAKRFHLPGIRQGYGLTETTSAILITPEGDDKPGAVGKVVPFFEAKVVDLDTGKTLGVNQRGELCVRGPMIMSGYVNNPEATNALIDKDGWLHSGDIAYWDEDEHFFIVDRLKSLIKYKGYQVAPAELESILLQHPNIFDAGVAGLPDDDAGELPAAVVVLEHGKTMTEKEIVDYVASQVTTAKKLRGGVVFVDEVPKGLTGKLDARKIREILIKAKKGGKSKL

COc1cccc(-c2cc(=O)c3ccccc3o2)c1N [PD98059]
fold by which IC50 for sensor signal inhibition is higher than that of NTZ (c-Myc activation): about 2000 fold

N#CC(=C(/N)Sc1ccccc1N)/C(C#N)=C(/N)Sc1ccccc1N [U0126]
fold by which IC50 for sensor signal inhibition is higher than that of NTZ (c-Myc activation): ~500 fold

CC(C)c1c(C(=O)Nc2ccccc2)c(-c2ccccc2)c(-c2ccc(F)cc2)n1CC[C@@H](O)C[C@@H](O)CC(=O)O [Atorvastatin]
fold by which IC50 for sensor signal inhibition is higher than that of NTZ (c-Myc activation): about 50 fold

CC(=O)Oc1ccccc1C(=O)Nc1ncc([N+](=O)[O-])s1 [NTZ, nitazoxanide]
pIC50 (phospho c-Myc [1]): 6.36 | pIC50 (phospho c-Myc [2]): 7.92 | pIC50 (c-Myc): 6.30 to 8.00 | bioluminescent signal of SK-FST xenografts (SK-FST xenografts): sustained decrease of the signal | change of FL signal in SK-FST cells (direct effect on luciferase activity) [3]: no significant changes | pIC50 (c-Myc activation; Homo sapiens, 16 h, read-out: IC50 for the sensor signal inhibition): ~7.00 | half-maximal lethal dose (LD50) (SKBR3 cells): about 1 μM | common side effects (diarrhea, vomiting, skin rash) (SK-ST xenografts; 200mg/kg gavage twice a day for 27 days): didn’t observe the common side effects | tumor growth by gross inspection and caliper measurements (SK-ST xenografts; 200mg/kg gavage twice a day, 27 days after implantation, P=0.00007 vs CMC): drastic inhibition of tumor growth | bioluminescent signal from SK-ST xenografts (c-Myc activation) (SK-ST xenografts; 200mg/kg gavage twice a day, vs CMC group): greatly inhibited | caspase-3 staining, average positive cells in each sample (SK-ST xenografts; tumor samples, 200mg/kg gavage twice a day, CMC group 5±2, P<0.03): 23±8 positive cells | endogenous phospho and c-Myc protein levels in tumor samples (SK-ST xenografts; western blot, NTZ vs CMC group): greatly reduced
